Only a selection was taken, and hits are over-represented in it overall.
Diaphorase inh: diaphorase inhibitors and chemical oxidizers, primary screen, counter-screen for diaphorase-coupled primary assays, biochemical, uHTS, resorufin fluorescence; inhibition, % at 20 µM; diaphorase resazurin-to-resorufin fluorescence, NADH, 16 min; bacterial (C. kluyveri) enzyme, not human; hit rate 0.69% among 190,000;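 active means primary screen inhibition at 20 µM above a set limit, cut at about 50% in these data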
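System: Diaphorase enzyme from Clostridium kluyveri | Amount: Enzyme working solution with 0.14 U/mL diaphorase | Benchmarks: No-NADH positive control and DMSO neutral control | Signal: Fluorescence of resorufin formed from resazurin, Ex 544/Em 590 nm | Schedule: 16-min room-temperature incubation before reading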
PfGluPho inh: PfG6PD enzyme inhibitors, primary screen, biochemical, fluorescence intensity, uHTS | hit rate 0.78% among 350,000 | inhibition, % at 20 µM | PfGluPho enzyme, NADPH resazurin-diaphorase fluorescence | glucose-6-phosphate dehydrogenase-6-phosphogluconolactonase (Plasmodium falciparum 3D7);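 active means inhibition reaching at least a set limit at 20 µM in the primary screen, cut at about 59% in these data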
L major viab: Leishmania major promastigote growth inhibition, primary screen. Leishmania major promastigotes, resazurin fluorescence viability. inhibition, % at 10 µM. hit rate 9% among 200,000. AID 1063, 2008;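 further: promastigotes grown with compound for 44 hours at 28 °C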
G6PDH CS: L. mesenteroides G6PDH inhibitors, counter-screen for G6PDH-coupled screening assays, biochemical, Leuconostoc mesenteroides enzyme; glucose-6-phosphate dehydrogenase [Leuconostoc mesenteroides]; Purified L. mesenteroides G6PDH, diaphorase/resazurin coupled fluorescence, 45 min; inhibition, % at 5 µM; hit rate 0.12% among 200,000; AID 1020, 2008
DTT redox prof: compounds producing H2O2 with reducing agent – biochemical, NIH compound library profiling, artefact control for MLSCN library redox annotation, primary screen. DTT-dependent redox cycling H2O2, phenol red/HRP absorbance; 100% = 100 µM peroxide control, 0% = buffer. activation, % at 10 µM. hit rate 0.03% among 200,000. AID 878, 2007;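 active means activation of at least 50% relative to the plate's high and low controls in the primary single-dose screen; inactive means activation below 50%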;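 further: compound incubated with DTT at 0.8 mM final as the reducing agent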
Diaphorase act: compounds boosting diaphorase resazurin reduction – biochemical, uHTS, resorufin fluorescence, counter-screen for diaphorase-coupled primary assays, primary screen. Diaphorase/resazurin coupled assay, 16 min; hits give high values; 1 = vehicle wells, 0 = NADH-free wells. activation factor at 20 µM. hit rate 0.005% among 190,000. AID 1229, 2008;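 active means diaphorase activity raised at least twofold by the compound at 20 µM; inactive means activation factor below 2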
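System – purified diaphorase enzyme from Clostridium kluyveri · Input – enzyme 0.07 U/mL final · Also added – final NADH 0.114 mM, resazurin 0.1 mM · Measured by – fluorescence of resorufin, 544 nm excitation, 590 nm emission · Timing – 16 min enzyme reaction, ambient temperature · Measure – resorufin increase flagging diaphorase activators or reducers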
Each line names hits and unclear results; the compound was inactive in the other large screens. Unless noted, no stated cut-off is given here; in the data, active means inhibition above about 50%; inactive means the rest.

COc1ccc(-n2c(CN3CCN(c4ccccn4)CC3)nc3ccc([N+](=O)[O-])cc3c2=O)c(OC)c1	none
CCCCNC(=O)C1CCN(Cc2ccc(OCc3ccccc3)cc2)CC1	L major viab 82
O=c1[nH]c(N/N=C\c2ccc3c(c2)OCO3)nc2ccccc12	L major viab 51
CC1=CC(C)(C)N2C(=O)C3(SCC(=O)N3c3ccc(F)cc3)c3cc(C)cc1c32 (stereo not given)	L major viab 92
Cc1nc(Nc2ccc(C(=O)O)cc2)nc(Nc2ccc(C(=O)O)cc2)c1[N+](=O)[O-]	none
C=CCn1c(SC)nc2sc3c(c2c1=O)CCc1ccccc1-3	L major viab 54
Fc1ccc(Nc2cccc3nccnc23)cc1	L major viab 50.4
O=C(C[n+]1cc(-c2ccccc2)n2c1CCC2)N1c2ccccc2Sc2ccccc21	none
COc1cc2c(cc1NC(=O)COC(=O)[C@@H](NS(=O)(=O)c1ccccc1)C(C)C)oc1ccccc12	L major viab 99
Cc1ccc(NC(=O)Nc2ccc3c(c2)nc(C)n3C)cc1C	none (no result: PfGluPho inh)
O=C1CC(N(CCc2ccccc2)C(=S)Nc2cc(Cl)ccc2Cl)C(=O)N1c1c(Cl)cccc1Cl (stereo not given)	L major viab 99.2
O=C(CN1CCOc2ccccc21)NC1CCCCCCC1	none (no result: Diaphorase inh, G6PDH CS, Diaphorase act)
O=C(CN1CCC(N2CCCCC2)CC1)N1CCCc2ccccc21	L major viab 64
CCCCc1c(O)cc(C)[nH]c1=O	none (no result: Diaphorase inh, L major viab, G6PDH CS, DTT redox prof, Diaphorase act)
Cc1nonc1C1CCCN1Cc1nc(-c2ccccc2Cl)oc1C (stereo not given)	none
C=C(C(=O)c1ccccc1)C(C)C(=C)C(=O)c1ccccc1	L major viab 100
Clc1ccc(SCCCCN2CCOCC2)cc1	L major viab 97
NC(=O)c1ccc(-n2nnnc2SCC(=O)Nc2ccccc2)cc1	none (no result: Diaphorase inh, L major viab, G6PDH CS, DTT redox prof, Diaphorase act)
COc1ccc(-c2cn(-c3ccc(Cl)cc3)c3[n+]2CCCCC3)cc1	none (no result: Diaphorase inh, L major viab, G6PDH CS, DTT redox prof, Diaphorase act)
COc1ccc2c(c1)CCC1=C2NC(=S)NC1c1ccc(N(C)C)cc1 (stereo not given)	L major viab 90.1
CCc1cccc2c(C(=O)COC(=O)c3ccc([N+](=O)[O-])s3)c[nH]c12	L major viab 100
COCCn1nnnc1C(c1cc2cc(C)ccc2[nH]c1=O)N1CCCCCC1 (stereo not given)	none
CSc1ccc(CNc2ccccn2)cc1	none
O=C(NCCCn1ccnc1)c1sc2cccc(F)c2c1Cl	L major viab 78
Cn1cnc([N+](=O)[O-])c1Oc1cccc2ccccc12	L major viab 73
COc1ccc(-c2[nH]nc3c2C(c2ccsc2)C(C#N)=C(N)O3)cc1 (stereo not given)	none
CCN(CC)S(=O)(=O)c1ccc(NN=C2CCN(C)CC2)c([N+](=O)[O-])c1	L major viab 81
Cn1nc(C(=O)NC2CCCCC2)c2c1-c1ccccc1S(=O)(=O)C2	none (no result: Diaphorase inh, L major viab, G6PDH CS, DTT redox prof, Diaphorase act)
CCN(CC)CCNC(=O)c1c(O)c2cc(OC)c(OC)cc2[nH]c1=O	L major viab 79
O=C(NCc1cccnc1)/C(=C\c1ccc(-c2ccc(Cl)c(Cl)c2)o1)S(=O)(=O)c1ccccc1	L major viab 100.3
CCCCCCCCCCCCCCCC(O)C[N+](C)(C)CCO (stereo not given)	none (no result: Diaphorase inh, L major viab, G6PDH CS, DTT redox prof, Diaphorase act)
O=C(O)CCn1cc(/C=N/O)c(-c2cccc([N+](=O)[O-])c2)n1	none
CC(C)C(=O)NC(c1ccco1)c1c(O)ccc2ccccc12 (stereo not given)	none
O=C(CC1CCCCC1)N1CCCC(c2nc(-c3ccc(S(=O)(=O)N4CCCC4)cc3)no2)C1 (stereo not given)	L major viab 54.8
COc1ccc(OC)c(/C=N/NC(=O)c2[nH]ncc2Br)c1	none (no result: Diaphorase inh, L major viab, G6PDH CS, DTT redox prof, Diaphorase act)
O=C(Cc1ncc(C(F)(F)F)cc1Cl)NNc1cccc(F)n1	none (no result: Diaphorase inh, L major viab, G6PDH CS, DTT redox prof, Diaphorase act)
COc1cccc(/C=N/NC(=O)C(=O)N2CCCC2)c1O	L major viab 53.2
COc1ccc(CNC(=O)c2c(O)c3cc(OC)c(OC)cc3[nH]c2=O)cc1OC	none (no result: Diaphorase inh, L major viab, G6PDH CS, DTT redox prof, Diaphorase act)
O=C(NCc1ccco1)c1sc(=S)n2c1[nH]c(=O)c1ccccc12	Diaphorase inh 67
COc1cc(/C=C2/SC(=S)NC2=O)ccc1OS(=O)(=O)c1ccc(C)cc1	Diaphorase inh 50.0
Cc1cccc(/C=N/NC(=O)c2cc(-c3cccnc3)nc3c2c(C)nn3-c2ccccc2)c1	L major viab 62
CCOC(=O)c1ccc(NC(=O)CN2C(=O)CNC2=O)cc1	L major viab 96
Cn1c(=N)n(CC(O)c2ccco2)c2ccccc21 (stereo not given)	none
COc1cccc(NC(=O)COC(=O)c2c(F)cccc2F)c1	none
O=C(O)c1ccc2c(c1)C1C=CCC1C(c1ccncc1)N2 (stereo not given)	none (no result: Diaphorase inh, L major viab, G6PDH CS, DTT redox prof, Diaphorase act)
O=C(COC(=O)c1nn(-c2ccccc2C(F)(F)F)cc1O)c1ccc(OC(F)F)cc1	none (no result: Diaphorase inh, L major viab, G6PDH CS, DTT redox prof, Diaphorase act)
Cc1ccc2nc(Nc3nc(C)cc(-c4ccccc4)n3)[nH]c(=O)c2c1	none (no result: Diaphorase inh, L major viab, G6PDH CS, DTT redox prof, Diaphorase act)
CCCc1[nH]nc2c1C(c1ccncc1)C(C#N)=C(N)O2 (stereo not given)	none
CC1=Nc2cc(C(=O)NCc3ccco3)ccc2Sc2ccc(C)cc21	L major viab 59
CC1=C2C(CCS2(=O)=O)CC2(C1)C(=O)OC(C)(C)OC2=O (stereo not given)	none
Cc1c(N=C2C=CC(=O)c3ccccc32)c(=O)n(-c2ccccc2)n1C	Diaphorase inh 58, PfGluPho inh 86, L major viab 101
O=C(C1=C[C@H](c2ccc(C(F)(F)F)cc2)C[C@H](OCc2ccc(CO)cc2)O1)N1CCCCCCC1	Diaphorase inh 50
Cc1cc(C)n(-c2nnc(C)n2/N=C/c2cc(Br)ccc2OCc2ccccc2)n1	L major viab 89.2
COC(=O)C(Cc1ccccc1)NC(=O)c1cccc(S(=O)(=O)N(C)C)c1 (stereo not given)	none
N#Cc1nc(COc2ccc(-c3ccccc3)cc2)oc1NCCCN1CCOCC1	L major viab 64
CCN(C(=O)CN1C(=O)NC2(CCc3ccccc32)C1=O)C1CCCCC1 (stereo not given)	none (no result: Diaphorase inh, L major viab, G6PDH CS, DTT redox prof, Diaphorase act)
CC(C)(C)C1CCC(=NNc2ccc(S(N)(=O)=O)cc2[N+](=O)[O-])CC1 (stereo not given)	L major viab 85
c1ccc2c(c1)CCN2CCN1CCc2ccccc21	none

Screening data as filed in PubChem BioAssay.
